Test results reported in PMC2704382 (Cell, 2009).
Read-outs that look alike come from different tables or passages of the source. Each block holds one compound with its values, some of them ahead of it.

Experiments:
GSK3β [1] = experiment: In vitro GSK3β kinase assay; assay type: biochemical; conditions: for Inhibition of GSK3β: in vitro kinase assay
GSK3β [2] = experiment: GSK3β surface plasmon resonance; assay type: binding; conditions: SPR, peptide 25 µM
LEF/TCF = experiment: TCF reporter activity in DISC1 knockdown cells; assay type: cell-based
[3] = test system: adult hippocampal progenitor proliferation in dentate gyrus; assay type: in vivo, mouse; conditions: 2 mg/kg every other day for 2 weeks, n=5
[4] = test system: neural progenitor proliferation in mouse embryonic brains; experiment: BrdU labeling in shRNA electroporated embryonic brains; assay type: in vivo
[5] = test system: DISC1 knockdown AHP cells; experiment: BrdU incorporation in DISC1 knockdown AHP cells; assay type: cell-based
In short: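 Lentivirus-transduced AHPs (GFP marker) seeded on polyornithine/fibronectin-coated coverslips and pulsed with BrdU (10 µM) in medium for 2 hours. Fixed in 4% paraformaldehyde and immunostained for BrdU. Five random fields and over 500 cells counted per experiment. Read-out is the percentage of GFP-positive cells also BrdU-positive.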

Compound: Cc1c[nH]c(-c2cnc(NCCNc3ccc(C#N)cn3)nc2-c2ccc(Cl)cc2Cl)n1 [CHIR-99021]
TCF activity (LEF/TCF): rescued TCF activity in DISC1 knockdown cells to control levels

Compound: Cn1cc(C2=C(c3ccc(Cl)cc3Cl)C(=O)NC2=O)c2ccccc21 [SB-216763]
Number of BrdU positive cells ([3]; DISC1 shRNA-1 injected mice): rescued the reduction in BrdU positive cells | Number of BrdU positive cells ([3]; mice infected with control virus): significantly increased | TCF activity (LEF/TCF): rescued TCF activity in DISC1 knockdown cells to control levels | BrdU labeling index ([4]; DISC1 shRNA electroporated embryonic brains): rescued the BrdU labeling index | BrdU labeled cells ([4]; control shRNA electroporated mouse embryonic brains): increased BrdU labeled cells | Cell proliferation evaluated by BrdU incorporation [5]: restored cell proliferation

Other lines, results leading:

Inhibition of GSK3β kinase activity (GSK3β [1]; data not shown, concentration not given): failed to inhibit | Percent theoretical maximal response (GSK3β [2]): 238%
Compound: DISCtide2: 15-mer peptide that encompasses mDISC1 amino acids 211 to 225 (SFSFIQLSLGAAGER)

Inhibition of GSK3β (GSK3β [1]; 80 µM peptide): did not inhibit | Percent theoretical maximal response (GSK3β [2]): 62%
Compound: Peptide-neg: synthesized peptide from mDISC1 spanning amino acids 40–77 (GYMRSTAGSGIGFLSPAVGMPHPSSAGLTGQQSQHSQS)

Potency of GSK3β inhibition compared with L803-mts (GSK3β [1]; dose-response curve, n=3): more potently than L803-mts | Dose dependence of inhibition of recombinant GSK3β catalytic activity (GSK3β [1]; in vitro): dose dependent | Inhibition of GSK3β (GSK3β [1]; 10 µM peptide): inhibited | Percent theoretical maximal response (GSK3β [2]): 197%
Compound: DISCtide-1: synthesized peptide from mDISC1 spanning amino acids 195 to 238 (PADIASLPGFQDTFTSSFSFIQLSLGAAGERGEAEGCLPSREAE)
